From the array DNA melting data of Ke et al. (doi:10.1101/2024.01.08.574731) come the findings set out here.

The nature of data set [1]: folding enthalpy; higher = less favourable; fluorescence melt of hairpins on a sequencing array, two-state fit. To be noted: sodium 0.088 M. The essentials: (§1)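 Cy3 signals were normalised both to pre-quench Cy3 and to control constructs. They came from library hairpins carrying annealed Cy3 and quencher oligos on a sequenced MiSeq flow cell, imaged in 50 mM Na-HEPES pH 8.0, 25 mM NaCl, in 2.5 °C steps up to 60 °C. Bootstrapped two-state fits gave melting temperature and folding enthalpy, and four replicates were combined by inverse variance. Fitted temperatures were then raised by 9.35 °C to match UV melts.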

Data set [2] in a line: melting temperature; fluorescence melt of hairpins on a sequencing array, two-state fit, raised by 9.35 °C to match UV melts. The settings on record: sodium 0.088 M. The essentials: as §1

Take GGGTTCGGAAACGAGCCC (((.(((....))).))): the folding enthalpy in data set [1] was -57.9 kcal/mol. Moreover, the Tm in data set [2] turned out to be 58.1 °C.

In the case of GGGTTCGGAAACGGACCC ((((.((....)).)))), the folding enthalpy in data set [1] was -46.2 kcal/mol. Moreover, the Tm in data set [2] stood at 59.6 °C.

In the case of GGGTTGGAAACAACCC ((((((....)))))), the folding enthalpy in data set [1] was -38.2 kcal/mol. Moreover, the Tm in data set [2] amounted to 64.7 °C.

As for GGGTTGGGAAACCAACCC (((((((....))))))), the folding enthalpy in data set [1] is -32.3 kcal/mol. Further, in data set [2], the Tm was found to be 69.3 °C.

As to GGGTTGGGAAACTAGCCC (((.(.(....).).))), the folding enthalpy in data set [1] was -21.4 kcal/mol. For the same sequence, the Tm in data set [2] stood at 42 °C.

With GGGTTGGGAAACTGACCC ((((..(....)..)))), in data set [1], the folding enthalpy was -26.5 kcal/mol. Also, the Tm in data set [2] stood at 45.1 °C.

In the case of GGGTTTCGAAAGAATCCC (((.(((....))).))), the folding enthalpy in data set [1] was -36.6 kcal/mol. Moreover, the Tm in data set [2] is 50.1 °C.

GGGTTTGAAAAAACCC ((((((....)))))): the folding enthalpy in data set [1] is -40 kcal/mol. Also, the Tm in data set [2] is 58.4 °C.

With GGGTTTGGAAACAAACTC (.(((((....))))).), in data set [1], the folding enthalpy is -29.8 kcal/mol. In addition, in data set [2], the Tm stood at 46.6 °C.

Regarding GGTAAAGAAATTTACC ((((((....)))))), the folding enthalpy in data set [1] was -26 kcal/mol. In data set [2], the Tm came to 40.1 °C.

Turning to GGTAAAGGAAACTTTGCC ((.((((....)))).)), the folding enthalpy in data set [1] was -28.6 kcal/mol. The Tm in data set [2] stood at 42.6 °C.

GGTAACCCGAAAGGGACC (((..(((....)))))): in data set [1], the folding enthalpy was -14.9 kcal/mol. In addition, in data set [2], the Tm worked out at 36.5 °C.

In the case of GGTAACCGAAAGGTCACC (((.(((....))).))), the folding enthalpy in data set [1] was -25 kcal/mol. In data set [2], the Tm came out at 48.2 °C.

On to GGTAACGAAAGTTAACC ((((((....))).))), for which the folding enthalpy in data set [1] was -18.2 kcal/mol. For the same sequence, the Tm in data set [2] was found to be 45.3 °C.

GGTAACGAAAGTTCACC ((((((....))).))): in data set [1], the folding enthalpy was -21.2 kcal/mol. Besides, the Tm in data set [2] was determined as 38.3 °C.

In the case of GGTAACGAAAGTTTAACC ((((((....)))..))), in data set [1], the folding enthalpy was -15.7 kcal/mol. In addition, the Tm in data set [2] worked out at 33.8 °C.

Regarding GGTAACGGAAACGTTACC (((((((....))))))), the folding enthalpy in data set [1] is -45.6 kcal/mol. Besides, in data set [2], the Tm amounted to 63.2 °C.

On to GGTAAGCCGAAAGGCACC (((..(((....)))))), for which the folding enthalpy in data set [1] was -15.4 kcal/mol. Further, the Tm in data set [2] turned out to be 42 °C.

Take GGTAATCGAAAGATCACC (((.(((....))).))): the folding enthalpy in data set [1] is -25.6 kcal/mol. The Tm in data set [2] was 39.2 °C.

Consider GGTACACGAAAGTGCACC (((.(((....))).))), for which, in data set [1], the folding enthalpy is -33.9 kcal/mol. Further, the Tm in data set [2] was found to be 52.3 °C.

For GGTACAGGAAACTGTGCC ((.((((....)))).)), the folding enthalpy in data set [1] was -31.8 kcal/mol. Besides, the Tm in data set [2] worked out at 52.6 °C.

Turning to GGTACATCGAAAGATACC (((..(((....)))))), the folding enthalpy in data set [1] was -11.5 kcal/mol. Further, in data set [2], the Tm is 29.7 °C.

In the case of GGTACCCGAAAGGGCACC (((.(((....))).))), in data set [1], the folding enthalpy is -32.3 kcal/mol. In data set [2], the Tm is 55.6 °C.

With GGTACCGAAAGGTAACC ((((((....))).))), the folding enthalpy in data set [1] is -26.9 kcal/mol. Moreover, in data set [2], the Tm came out at 53.4 °C.

As to GGTACCGAAAGGTATACC ((((((....)))..))), the folding enthalpy in data set [1] is -15.3 kcal/mol. For the same sequence, in data set [2], the Tm turned out to be 41.4 °C.

GGTACCGAAAGGTCAACC ((((((....)))..))): the folding enthalpy in data set [1] is -15.3 kcal/mol. Moreover, the Tm in data set [2] was determined as 34.5 °C.

As to GGTACCGAAAGGTTACC ((((((....))).))), the folding enthalpy in data set [1] is -26.4 kcal/mol. Moreover, the Tm in data set [2] came to 50 °C.

As to GGTACCGAAAGGTTTACC ((((((....)))..))), the folding enthalpy in data set [1] was -13.8 kcal/mol. For the same sequence, in data set [2], the Tm is 37.1 °C.

Turning to GGTACCGGAAACAGTACC (((((.(....).))))), in data set [1], the folding enthalpy was -31.1 kcal/mol. In data set [2], the Tm turned out to be 39.9 °C.

For the sequence GGTACCGGAAACGGTGCC ((.((((....)))).)), the folding enthalpy in data set [1] was -38.3 kcal/mol. Further, the Tm in data set [2] stood at 60.6 °C.

GGTACGCGAAAGCGACC (((.(((....)))))): in data set [1], the folding enthalpy was -14.9 kcal/mol. For the same sequence, the Tm in data set [2] was found to be 54.8 °C.

Consider GGTACGGGAAACCACACC (((..((....))..))), for which the folding enthalpy in data set [1] was -16.2 kcal/mol. Moreover, the Tm in data set [2] came to 33 °C.

With GGTACGGGAAACCGTGCC ((.((((....)))).)), the folding enthalpy in data set [1] was -40.9 kcal/mol. Besides, the Tm in data set [2] stood at 59.7 °C.

On to GGTACGGGAAACCGTGTC (..((((....))))..), for which the folding enthalpy in data set [1] was -14.1 kcal/mol. In addition, the Tm in data set [2] was found to be 35.3 °C.

Regarding GGTACTCGAAAGAGCACC (((.(((....))).))), the folding enthalpy in data set [1] was -34.8 kcal/mol. In data set [2], the Tm was found to be 50.5 °C.

GGTACTCGAAAGAGGACC (((.(((....))).))): in data set [1], the folding enthalpy is -42.7 kcal/mol. Besides, the Tm in data set [2] amounted to 61.5 °C.
